# Reference: PubChem BioAssay AID623962 (The Scripps Research Institute Molecular Screening Center, 2012)
# Where “and” joins values, the source holds several entries; their conditions need not be identical. Equal entries are not always repeated. Calls of active or inactive are those of the source.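 Rule for the calls: active = mean inhibition at 10 µM of 50% or more; inactive = mean inhibition at 10 µM below 50%.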
# Tested on: Huh-7.5 HCV Rluc replicon, luciferase luminescence, 72 h
# Assay: HCV RNA replication inhibitors in Huh-7.5 cells – cell-based, luminescence, Renilla luciferase replicon, orthogonal assay for HCV NS3 helicase inhibitor project, late-stage follow-up (AID 623962)
# Conditions: at 10 µM; active compounds read high
# In short: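 Dosing: one concentration, 10 µM in 0.5% DMSO / Assay system: Huh-7.5 HCV Renilla luciferase replicon cells / Benchmarks: DMSO-treated cells as uninhibited reference / Signal: Renilla luciferase luminescence of lysed cells / Schedule: cell attachment 4-5 h, then compound exposure 72 h, 37 °C, 5% CO2 / Read-out basis: % replication inhibition versus DMSO-treated cells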
row,Structure (SMILES),inhibition
1,Cc1ccc2nc(-c3ccc4nc(-c5ccc(NC(=O)c6ccc(C(F)(F)F)c(F)c6)cc5)sc4c3)sc2c1S(=O)(=O)O,48% (inactive)
2,Cc1ccc2nc(-c3ccc4nc(-c5ccc(NC(=O)c6cccc(C(F)(F)F)c6)cc5)sc4c3)sc2c1S(=O)(=O)O,41% (inactive)
3,Cc1ccc2nc(-c3ccc(NC(=O)c4ccc(NC(=O)Nc5ccccc5)cc4)cc3)sc2c1S(=O)(=O)O,-64% (inactive)
4,Cc1ccc2nc(-c3ccc4nc(-c5ccc(N(C)C(=O)c6ccc7ccccc7c6)cc5)sc4c3)sc2c1S(=O)(=O)O,24% (inactive)
5,Cc1ccc2nc(-c3ccc(NC(=S)Nc4ccccc4Br)cc3)sc2c1,80%
6,Cc1ccc2nc(-c3ccc4nc(NC(=O)c5ccc6ncoc6c5)sc4c3)sc2c1,90%
7,Cc1ccc2nc(-c3ccc4nc(-c5ccc(NC(=O)c6ccccc6C(F)(F)F)cc5)sc4c3)sc2c1S(=O)(=O)O,0% (inactive)
8,CCOc1ccc2nc(NC(=O)c3ccc4ncsc4c3)sc2c1,99%
9,Cc1ccc2nc(-c3ccc4nc(-c5ccc(NC(=O)Nc6ccc(F)cc6)cc5)sc4c3)sc2c1S(=O)(=O)O,17% (inactive)
10,Cc1ccc2c(sc(-c3ccc4c(c3)sc(-c3ccc5c(c3)sc(-c3ccc(N(C)C)cc3)[n+]5C)[n+]4C)[n+]2C)c1S(=O)(=O)O (tested in a mixture with another compound),-16% (inactive)
11,Cc1ccc2nc(-c3ccc(N)cc3)sc2c1S(=O)(=O)O,0% (inactive)
12,Cc1ccc2nc(-c3ccc(NC(=O)c4ccc(N)cc4)cc3)sc2c1S(=O)(=O)O,21% (inactive)
13,CCN(CC)c1ccc(-c2nc3ccc(C)c(S(=O)(=O)O)c3s2)cc1,0% (inactive)
14,CC(=O)Nc1ccc(-c2nc3ccc(-c4nc5ccc(C)c(S(=O)(=O)O)c5s4)cc3s2)cc1,26% (inactive)
15,Cc1ccc2nc(-c3ccc4nc(-c5ccc(NC(=O)c6ccc7nc(-c8ccc(N)cc8)sc7c6)cc5)sc4c3)sc2c1S(=O)(=O)O,37% (inactive)
16,Cc1ccc2nc(-c3ccc4nc(-c5ccc(NS(=O)(=O)c6ccc(C(F)(F)F)cc6)cc5)sc4c3)sc2c1S(=O)(=O)O,-7% (inactive)
17,Cc1ccc2nc(-c3ccc4nc(-c5ccc(NC(=O)c6cc(C(F)(F)F)ccc6F)cc5)sc4c3)sc2c1S(=O)(=O)O,39% (inactive)
18,Cc1ccc2nc(-c3ccc4nc(-c5ccc(NC(=O)c6ccc7nc(-c8ccc(NC(=O)OCC9c%10ccccc%10-c%10ccccc%109)cc8)sc7c6)cc5)sc4c3)sc2c1S(=O)(=O)O,42% (inactive) and 44% (inactive)
19,Cc1ccc2nc(-c3ccc4nc(-c5ccc(NC(=O)c6ccc(CNC(=O)OCC7c8ccccc8-c8ccccc87)cc6)cc5)sc4c3)sc2c1S(=O)(=O)O,48% (inactive)
20,Cc1ccc2nc(-c3ccc4nc(-c5ccc6nc(-c7ccc8nc(-c9ccc(N)cc9)sc8c7)sc6c5)sc4c3)sc2c1S(=O)(=O)O,0% (inactive) and 45% (inactive)
21,Cc1ccc2nc(-c3ccc4nc(-c5ccc(NC(=O)Nc6ccccc6)cc5)sc4c3)sc2c1S(=O)(=O)O,-18% (inactive)
22,Cc1ccc2nc(-c3ccc4nc(-c5ccc(NC(=O)c6ccc(C(F)(F)F)cc6)cc5)sc4c3)sc2c1S(=O)(=O)O,44% (inactive)
23,O=C(CCCCCCC(=O)Nc1ccc(-c2nc3ccccc3[nH]2)cc1)Nc1ccc(-c2nc3ccccc3[nH]2)cc1,96%
24,Cc1ccc2nc(-c3ccc4nc(-c5ccc(NC(=O)c6ccc(Br)cc6)cc5)sc4c3)sc2c1S(=O)(=O)O,7% (inactive)

row,Structure (SMILES),inhibition
1,CS(=O)(=O)c1ccc2nc(NC(=O)c3ccc4ncsc4c3)sc2c1,55%
2,Cc1ccc2nc(-c3ccc4nc(-c5ccc(NC(=O)c6ccc(C(C)(C)C)cc6)cc5)sc4c3)sc2c1S(=O)(=O)O,51%
3,Cc1ccc2nc(-c3ccc(NC(=O)c4ccc(NC(=S)Nc5ccccc5)cc4)cc3)sc2c1S(=O)(=O)O,-13% (inactive)
4,Cc1ccc2nc(-c3ccc4nc(-c5ccc(NC(=O)c6ccc(F)cc6)cc5)sc4c3)sc2c1S(=O)(=O)O,50%
5,COc1ccc(S(=O)(=O)Nc2ccc(-c3nc4ccc(-c5nc6ccc(C)c(S(=O)(=O)O)c6s5)cc4s3)cc2)cc1,44% (inactive)
6,Cc1ccc2nc(-c3ccc4nc(-c5ccc(NC(=S)Nc6ccccc6)cc5)sc4c3)sc2c1S(=O)(=O)O,9% (inactive)
7,Cc1ccc(C(=O)Nc2ccc(-c3nc4ccc(-c5nc6ccc(C)c(S(=O)(=O)O)c6s5)cc4s3)cc2)cc1,52%
8,Cc1ccc2nc(-c3ccc(NC(=O)c4ccc(NC(=O)c5ccccc5)cc4)cc3)sc2c1S(=O)(=O)O,19% (inactive)
9,COC(=O)c1ccc(C(=O)Nc2ccc(-c3nc4ccc(-c5nc6ccc(C)c(S(=O)(=O)O)c6s5)cc4s3)cc2)cc1,40% (inactive)
10,CCOc1ccc2c(NNC(=O)c3cnccn3)c3c(nc2c1)CCCC3,81%
11,Cc1ccc2nc(-c3ccc4nc(-c5ccc(NC(=O)c6ccc7ncoc7c6)cc5)sc4c3)sc2c1S(=O)(=O)O,15% (inactive)
12,Cc1ccc2nc(-c3ccc(NC(=O)c4ccc(C(F)(F)F)cc4)cc3)sc2c1S(=O)(=O)O,11% (inactive)
13,Cc1ccc2nc(-c3ccc(NC(=O)c4ccc(NC(=O)c5ccc(C(F)(F)F)cc5)cc4)cc3)sc2c1S(=O)(=O)O,4% (inactive)
14,Cc1cc(C(O)(c2ccc(Nc3ccccc3)cc2)c2ccc(Nc3ccc(S(=O)(=O)O)cc3)cc2)ccc1N (stereo unspecified),23% (inactive)
15,Cc1ccc2nc(-c3ccc(NC(=O)c4ccc(NC(=O)OCC5c6ccccc6-c6ccccc65)cc4)cc3)sc2c1S(=O)(=O)O,31% (inactive)
16,Cc1ccc(NC(=O)Nc2ccc(-c3nc4ccc(-c5nc6ccc(C)c(S(=O)(=O)O)c6s5)cc4s3)cc2)cc1,43% (inactive)
17,Cc1ccc2nc(-c3ccc4nc(-c5ccc6nc(-c7ccc(N)cc7)sc6c5)sc4c3)sc2c1S(=O)(=O)O (tested in a mixture with another compound),0% (inactive)
18,Cc1cc2sc(-c3ccc4nc(-c5ccc(N)cc5)sc4c3)nc2cc1S(=O)(=O)O,28% (inactive)
19,Cc1ccc2nc(-c3ccc4nc(-c5ccc(NC(=O)c6ccc(Cl)c(Cl)c6)cc5)sc4c3)sc2c1S(=O)(=O)O,43% (inactive)
20,Cc1ccc2nc(-c3ccc4nc(-c5ccc(NC(=O)c6ccc(N)cc6)cc5)sc4c3)sc2c1S(=O)(=O)O,33% (inactive)
21,Cc1ccc2nc(-c3ccc4nc(-c5ccc(NC(=O)c6c(F)cccc6C(F)(F)F)cc5)sc4c3)sc2c1S(=O)(=O)O,55%
22,Cc1ccc2nc(-c3ccc4nc(-c5ccc(NC(=O)c6ccc(NC(=O)OCC7c8ccccc8-c8ccccc87)cc6)cc5)sc4c3)sc2c1S(=O)(=O)O,57%
23,Cc1ccc2nc(-c3ccc(NC(=O)c4ccc(NS(=O)(=O)c5ccccc5)cc4)cc3)sc2c1S(=O)(=O)O,-73% (inactive)
24,Cc1ccc2nc(-c3ccc(NC(=O)c4ccc(NC(=O)c5ccc(NC(=O)OCC6c7ccccc7-c7ccccc76)cc5)cc4)cc3)sc2c1S(=O)(=O)O,-14% (inactive)

row,Structure (SMILES),inhibition
1,Cc1ccc2nc(-c3ccc4nc(-c5ccc(NCc6ccccc6)cc5)sc4c3)sc2c1S(=O)(=O)O,-64% (inactive)
2,Cc1ccc2nc(-c3ccc4nc(-c5ccc(NC(=O)c6ccccc6)cc5)sc4c3)sc2c1S(=O)(=O)O,45% (inactive)
3,COc1cccc2c(=O)c3cc(Cl)cc(C(=O)Nc4cc(Cl)ccn4)c3[nH]c12,73%
4,Cc1ccc2nc(-c3ccc4nc(-c5ccc(NC(=O)c6ccc(Cl)cc6)cc5)sc4c3)sc2c1S(=O)(=O)O,42% (inactive)
5,Cc1ccc2nc(-c3ccc4nc(-c5ccc(NC(=O)c6cc(C(F)(F)F)cc(C(F)(F)F)c6)cc5)sc4c3)sc2c1S(=O)(=O)O,60%
6,Cc1ccc2nc(-c3ccc(NC(=O)c4ccc(NC(=O)c5ccc(N)cc5)cc4)cc3)sc2c1S(=O)(=O)O,-42% (inactive)
7,Cc1ccc2nc(-c3ccc4nc(-c5ccc(NC(=O)c6cccc7ccccc67)cc5)sc4c3)sc2c1S(=O)(=O)O,-9% (inactive)
8,Cc1ccc2nc(-c3ccc4nc(-c5ccc6nc(-c7ccc(N)cc7)sc6c5)sc4c3)sc2c1S(=O)(=O)O,59%
9,Cc1ccc2nc(-c3ccc4nc(-c5ccc(NC(=O)Nc6ccc(Cl)cc6)cc5)sc4c3)sc2c1S(=O)(=O)O,35% (inactive)
10,Cc1ccc2nc(-c3ccc4nc(-c5ccc(NC(=O)c6cc(F)ccc6C(F)(F)F)cc5)sc4c3)sc2c1S(=O)(=O)O,61%
11,Cc1ccc2nc(-c3ccc4nc(-c5ccc(NC(=O)Nc6ccc(C(F)(F)F)cc6)cc5)sc4c3)sc2c1S(=O)(=O)O,7% (inactive)
12,O=C(Nc1nc2ccc(Br)cc2s1)c1ccc2ncsc2c1,25% (inactive)
13,Cc1cc2sc(-c3ccc(N)cc3)nc2cc1S(=O)(=O)O,0% (inactive)
14,COc1ccc(NC(=O)Nc2ccc(-c3nc4ccc(-c5nc6ccc(C)c(S(=O)(=O)O)c6s5)cc4s3)cc2)cc1,21% (inactive)
15,Cc1ccc2nc(-c3ccc4nc(-c5ccc(NC(=O)c6cccnc6)cc5)sc4c3)sc2c1S(=O)(=O)O,51%
16,Cc1ccc2nc(-c3ccc4nc(-c5ccc(NC(=O)c6ccc(N(C)C)cc6)cc5)sc4c3)sc2c1S(=O)(=O)O,22% (inactive)
17,Cc1ccc2nc(-c3ccc4nc(-c5ccc(NC(=O)c6cccc(C(F)(F)F)c6F)cc5)sc4c3)sc2c1S(=O)(=O)O,48% (inactive)
18,COc1ccc2sc(NC(=O)c3ccc4ncsc4c3)nc2c1,60%
19,O=C(Nc1ccc(-c2nc3ccccc3[nH]2)cc1)c1ccc2ncsc2c1,-7% (inactive)
20,Cc1ccc2nc(-c3ccc4nc(-c5ccc(NC(=O)c6ccncc6)cc5)sc4c3)sc2c1S(=O)(=O)O,59%
21,CCN(CC)c1ccc(-c2nc3ccc(-c4nc5ccc(C)c(S(=O)(=O)O)c5s4)cc3s2)cc1,0% (inactive)
22,Cc1ccc2nc(-c3ccc4nc(-c5ccc(NC(=O)c6cc(F)cc(C(F)(F)F)c6)cc5)sc4c3)sc2c1S(=O)(=O)O,51%
23,Cc1ccc2nc(-c3ccc4nc(-c5ccc(NC(=O)c6cccc(Cl)c6)cc5)sc4c3)sc2c1S(=O)(=O)O,54%
